# Rows were chosen to be rich in hits. Some 4.4% of all compounds tested hit in one or more screens of this group.
# HSF1 activator: increases HSF-1 driven luciferase reporter signal. NIH3T3-HGL HSF-1 luciferase reporter, MG132, 8 h; 100% = twice DMSO control signal. activation, % at 9 µM. hit rate 1.7% among 300,000. AID 504408;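 active = mean replicate activation of at least 50% with a set share of replicates each reaching 50%; inconclusive = only one of those two conditions met; inactive = mean below 50% and too few replicates reaching it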;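 note: 0% = median of the neutral control wells and 100% = twice that signal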
# HIF act: HIF pathway transcriptional activation; hit rate 0.32% among 300,000; U2OS HRE-luciferase reporter, luminescence; normalized: DMSO 0%, desferrioxamine 100%; activation, % at 7.5 µM (by protocol);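 active = mean activation of at least 10% of the iron chelator positive control signal, with at least half of replicates also reaching 10%; inconclusive = mean and replicate majority disagree about reaching 10%; inactive = mean and most replicates under 10%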
# HSF1 inh: HSF1 inhibition. NIH3T3-HGL HSE-luciferase, MG132-induced, luminescence 8 h; active compounds read low. activity change, negative = inhibition, % at 7.5 µM (by protocol). hit rate 0.77% among 300,000. AID 2098;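 active = more than half of replicate wells show activity change below -50%, luminescence cut by over half; inconclusive = some wells, but at most half, below -50%; inactive = no replicate well below -50%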;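 note: luciferase reports HSF-1 transcriptional activity via heat shock element; 0% = median of DMSO wells and -100% = zero luminescence signal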
# Calb FLC: C. albicans growth modulation with fluconazole; growth inhibition, % (concentration not given with the values); C. albicans CaCi-2 + fluconazole, Alamar Blue growth, 48 h; AID 1979; hit rate 0.57% among 300,000;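 active = growth inhibition above about 58% in most replicates, limit read from the data, passing the limit was not always enough; inconclusive = exactly half the replicates above a set limit; inactive = most replicates below a set limit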;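 note: all wells also contain fluconazole at 8 µg/ml as a sub-toxic cotreatment; 0% = median of DMSO wells and 100% = median of geldanamycin control wells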
# T cruzi repl: blocks replication of Trypanosoma cruzi | T. cruzi beta-gal in NIH3T3, luminescence, 90 h | inhibition, % (concentration not given with the values) | hit rate 1.4% among 300,000 | AID 1885;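 active = mean inhibition across valid replicates above about 55%, limit read from the data; inconclusive = mean below that limit but half or more replicates reach it; inactive = mean below it, under half of replicates reach it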;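 note: signal also drops with host cell toxicity which is not excluded here; 0% = plate median of DMSO wells and 100% = zero luminescence signal; higher percent means less beta-gal luminescence so fewer parasites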
#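 System – NIH/3T3 host cells with β-galactosidase reporter T. cruzi · Doses – single 50 nL compound addition per well in DMSO · Reagent – 5000 T. cruzi trypomastigotes/well · Medium – Low-serum DMEM with 2% FBS · Timing – ≥90 h infection period, 3 h prior cell attachment · Evaluation – parasite load inhibition, % · Technique – GalScreen luminescence, 60 min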
# * hit, by the source's call; ? = inconclusive; · = no result given.
SMILES,HSF1 activator,HIF act,HSF1 inh,Calb FLC,T cruzi repl
COCCNC(=O)c1cccc(OC2CCN(Cc3cccc(SC)c3)CC2)c1,13,1,-1,-9,20
Cn1nc(N)nc1N1CCN(c2ccc(F)cc2)CC1,1,-1,-6,11,-2
C/C(=N\NC(=O)c1cc2ccccc2cc1O)c1ccccn1,14,0,4,100*,12
COc1ccc(-c2nnc3n2N=C(C)CS3)cc1,-13,0,-6,5,-3
Cc1ccc(NC(=O)C2CCCN(c3ncccn3)C2)cc1C (stereo unspecified),36,2,16,6,2
c1ccc(CCC2CCCCN2Cc2nc(-c3ccc4c(c3)OCO4)no2)nc1 (stereo unspecified),29,1,1,-16,27
O=C(/C=C/c1cccs1)NCc1ccccc1,41,2,19,0,-8
CCN1C(=O)[C@H]2[C@@H](c3ccc(-c4ccc(OC)cc4)c(OC)c3)N[C@@](C)(C(=O)OC)[C@H]2C1=O,-7,0,-4,-5,6
C=CCc1cccc(CNc2nc3ccccc3n2CCC)c1O,149*,-1,102,16,-1
CC1CCCN(C(=O)C2CCN(S(=O)(=O)c3ccc4c(c3)CC(C)N4C(=O)C3CC3)CC2)C1 (stereo unspecified),-75,0,-68*,0,8
Cc1ccc(NS(=O)(=O)c2ccc(C(=O)N3CCN(S(=O)(=O)c4ccccc4)CC3)cc2)cc1,8,-1,3,-9,1
COc1ccc(-c2nc(-c3ccccn3)ncc2S(C)(=O)=O)cc1,-4,0,-5,-28,-10
Cc1ccc(C)c(C(=O)COC(=O)CN2C(=O)C3C4C=CC(C4)C3C2=O)c1 (stereo unspecified),-3,0,-1,2,-6
COc1ccc(OC)c(/C=C/C(=O)Oc2ccc(C(C)=O)cc2)c1,4,-1,5,2,-12
CCOc1cccc(-c2c(C(=O)N/N=C/c3ccc(Br)cc3)nnn2-c2nonc2N)c1,26,10*,2,4,5
CC(C)Oc1cccc(C(=O)NC(=S)Nc2ccccc2)c1,-67,1,-61*,-15,-13
COC(=O)C(c1ccccc1)C1(O)CC(C)N(C)CC1C (stereo unspecified),-82,0,-76*,1,-11
O=[N+]([O-])c1ccc(/C=C/c2ccc3cccc([N+](=O)[O-])c3n2)cc1,50,0,14,0,13
COc1ccc(-c2cc3ccccc3oc2=O)cc1NC(=O)c1ccc([N+](=O)[O-])o1,31,1,29,6,56*
COc1ccc(C(=O)/C=C/c2cccc(OCc3ccccc3)c2)cc1CSCC(=O)O,23,0,13,27,6
N/C(=N\OC(=O)c1ccc2c(c1)OCO2)c1cccc(Br)c1,26,4,0,14,-5
Cc1cc(=O)n2[nH]cc(-c3ccccc3)c2n1,-27,0,-11,1,-8
CC(=O)Oc1ccc(-c2cccc(C(=O)OCC(=O)N(C)c3ccccc3)c2)cc1,90*,-1,49,18,-12
CCCCN1Cc2cc(C(=O)c3cc(OC)ccc3O)cnc2NC1=O,26,0,9,-5,1
Brc1ccc(-c2nnc(Cc3ccccc3)o2)cc1,56*,3,34,-17,10
SMILES,HSF1 activator,HIF act,HSF1 inh,Calb FLC,T cruzi repl
CN1CCN(C(=O)c2cc3nc(-c4ccc(F)cc4)cc(C(F)(F)F)n3n2)CC1,-15,0,1,?,3
Cc1ccccc1NC(=O)CSc1nc2ccccc2c(=O)n1CC1CCCO1 (stereo unspecified),9,-3,4,-1,25
Cc1nn(Cc2ccccc2)c(C)c1NC(=O)Cn1nc([N+](=O)[O-])c(Cl)c1C,25,0,3,-14,17
Nc1nnc(SCC(=O)OCC(=O)NC23CC4CC(CC(C4)C2)C3)s1,-6,0,-3,0,-29
Cc1ccc2oc(-c3cccc(N)c3)nc2c1,70*,1,29,1,12
CN(c1ccc(C(=O)N/N=C/c2cccc([N+](=O)[O-])c2)cc1)S(=O)(=O)c1ccccc1,20,-1,8,4,6
CN1CCN(c2ccccc2NC(=O)c2ccc(N3CCCCC3)c([N+](=O)[O-])c2)CC1,-8,-1,-13,-9,6
COc1cc(NC(=O)COC(=O)c2ccc(C)c(S(=O)(=O)N3CCCCC3)c2)c(C)cc1[N+](=O)[O-],64*,0,21,-4,2
Cc1cc(C)c(S(=O)(=O)c2ccc(Cl)cc2C)c(Cl)n1,-5,0,1,44,56*
COc1ccc(NC(=O)c2cc(CN3C(=O)c4ccccc4C3=O)ccc2OC)cn1,-74,0,-67*,8,5
O=C(CCCCn1c(=O)[nH]c2ccsc2c1=O)NCc1cccnc1,-68,0,-56*,9,-11
CCCNC(=O)Nc1ccc(C)cc1C,51*,-38,25,-3,-19
O=C(NC(=O)c1ccccc1O)c1ccc(C(F)(F)F)cc1,91*,2,62,?,-11
O=C(Nc1nccs1)c1cc2c(s1)-c1ccccc1OC2,38,4,23,-3,-33
C[C@@H](C(=O)NCCc1c[nH]c2ccccc12)[C@H]1C[C@]1(C)[C@H](NC(=O)OCc1ccccc1)c1ccccc1,-5,0,-7,1,33
CCc1ccc2oc(-c3cc(N=Cc4cccc(OC)c4O)ccc3O)nc2c1,-4,-1,-7,-19,64*
COc1cccc(CNC(=O)CCCc2c[nH]c3ccccc23)c1,-5,0,-4,0,8
CCN(CC)S(=O)(=O)c1cccc(-n2c(O)c(C=Nc3ccccc3C(=O)O)c3ccccc3c2=O)c1,-40,1,-27,-3,72*
CSc1nccc(N/N=C/c2ccccc2)n1,72*,-10,46,2,-19
Nc1nc2c(-c3ccc(Br)cc3)nnn2c2ccccc12,56*,6,16,2,-4
Cc1ccc(C(=O)/C=C/NNC(=O)c2ccccc2O)cc1,53*,1,18,-14,-10
Cc1onc(-c2c(F)cccc2Cl)c1C(=O)NNC(=O)C1CCN(Cc2ccccc2)CC1,4,-33,1,92*,0
c1ccc(-c2cc(-c3nc4ccccc4[nH]3)c3ccccc3n2)cc1,4,0,-2,?,55*
Cc1ccc(/C=N/c2sc(Cc3ccccc3)c(C)c2C(N)=O)o1,-24,1,-8,7,-26
